These results are taken from ChEMBL document CHEMBL2203264, “Optimization of imidazo[4,5-b]pyridine-based kinase inhibitors: identification of a dual FLT3/Aurora kinase inhibitor as an orally bioavailable preclinical development candidate for the treatment of acute myeloid leukemia” (J Med Chem, 2012).

Each structure is given as a SMILES string. Activity calls are given as the source filed them. The rule behind the calls is not given here.

Data set [1] is described as follows: AUC (infinity) in Balb/C mouse at 5 mg/kg, iv. The conditions noted are these: plasma. Details: time infinity, dose 5 mg/kg, route intravenous. Format: ADME, organism-based. The gist of the method: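 Female Balb/C mice dosed iv at 5 mg/kg in 10% DMSO, 5% Tween 20 in saline. Mice killed at 5, 15, 30 min and 1, 2, 4, 6, 24 h. Plasma from cardiac blood was methanol-precipitated with olomoucine internal standard, then analysed by LC–MS (positive ESI MRM).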

The next data set relates to Mus musculus. The experiment in a line: Inhibition of Stat5 phosphorylation at Y694 in tumor of human MV4-11 cells xenografted CrTacNCr-Fox1(nu) athymic mouse at 50 to 100 mg/kg, po bid for 4 days measured after 2 hrs post final dose. Format: functional, organism-based. In outline: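 MV4-11 xenograft-bearing athymic mice dosed orally at 50 or 100 mg/kg twice daily for 4 days, starting 17 days after implantation. Tumors harvested 2 h after the final dose. Western blotting for phospho-histone H3 (S10) and phospho-Stat5 (Y694), with total histone H3, total Stat5 and GAPDH as loading controls.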
(In general: A xenograft is tissue or cells of one species grown in another, often human tumour cells in immunodeficient mice.)

A short description of data set [2]: Clearance in Balb/C mouse at 5 mg/kg, iv. Format: ADME, organism-based. More on the design: dose 5 mg/kg, route intravenous. The conditions noted are these: in vivo. The gist of the method:
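Female Balb/C mice given a single 5 mg kg^-1 iv dose in 10% DMSO, 5% Tween 20 in saline. Mice sacrificed at 5, 15, 30 min and 1, 2, 4, 6, 24 h. Plasma from cardiac blood, methanol protein precipitation with olomoucine internal standard, LC–MS (positive ESI MRM). Clearance given in L/h.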

The next data set addresses Cytochrome P450 3A4 (Homo sapiens, UniProt P08684). The experiment in a line: Inhibition of human liver microsome CYP3A4 by LC-MS-MS analysis. It is filed as ADME. The gist of the method: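 Pooled human liver microsomes (50 donors) at 0.5 mg/mL protein, 10 min incubation; metabolite detected by LC-MS/MS with positive ESI.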
For orientation: Liver microsomes are vesicles of endoplasmic reticulum, rich in cytochrome P450 enzymes.

Data set [3] addresses Proto-oncogene tyrosine-protein kinase receptor Ret (Homo sapiens) (UniProt P07949). The experiment in a line: Inhibition of RET at 1 uM. The gist of the method: (§1)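 KINOMEScan competition-binding panel of 442 kinases (386 nonmutant) tested at 1 μM. Binding is read as percent of control ligand competition; <10% of control counts as a hit for the S(10) score.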
The next data set deals with T1, Cytochrome P450 1A2 (Homo sapiens, UniProt P05177).
T1 sequence (P05177 whole entry): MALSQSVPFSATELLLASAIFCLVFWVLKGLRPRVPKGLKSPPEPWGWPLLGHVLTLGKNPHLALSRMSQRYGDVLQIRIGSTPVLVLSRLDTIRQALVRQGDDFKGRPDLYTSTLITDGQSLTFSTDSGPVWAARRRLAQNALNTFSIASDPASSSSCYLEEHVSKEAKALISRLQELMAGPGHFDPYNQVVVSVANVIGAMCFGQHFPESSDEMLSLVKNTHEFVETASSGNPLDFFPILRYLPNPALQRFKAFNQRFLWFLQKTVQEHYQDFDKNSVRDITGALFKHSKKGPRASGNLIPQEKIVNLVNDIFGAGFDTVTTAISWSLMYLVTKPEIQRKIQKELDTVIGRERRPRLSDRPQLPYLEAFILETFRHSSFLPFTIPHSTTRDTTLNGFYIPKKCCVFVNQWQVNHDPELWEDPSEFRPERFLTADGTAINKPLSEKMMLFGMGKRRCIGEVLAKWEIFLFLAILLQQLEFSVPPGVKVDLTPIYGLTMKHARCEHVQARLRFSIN
Description: Inhibition of human liver microsome CYP1A2 by LC-MS-MS analysis.

Data set [4] addresses Vascular endothelial growth factor receptor 1 (Homo sapiens) (UniProt P17948). Description: Inhibition of FLT1 at 1 uM. In outline: as §1
Data set [5] can be described thus: Metabolic stability in mouse liver microsomes assessed as parent compound metabolism after 30 mins by LC-MS analysis. It is filed as ADME, Microsome. As to conditions: read-out: Drug metabolism. The gist of the method:
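Male CD1 mouse liver microsomes (1 mg/mL protein) incubated with 10 μM compound plus NADPH 1 mM, UDPGA 2.5 mM and MgCl2 3 mM in 10 mM PBS at 37 °C for 0 and 30 min. NADPH/UDPGA-free controls included. LC–MS quantitation of remaining compound; reported as percent parent metabolized after 30 min.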

The nature of data set [6]: AUC (infinity) in Sprague-Dawley rat at 5 mg/kg, iv. Format: ADME, organism-based. Details: time infinity, dose 5 mg/kg, route intravenous. As to conditions: plasma. In outline:
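Female Sprague–Dawley rats dosed iv at 5 mg/kg in 10% DMSO, 5% Tween 20, 85% saline, 0.3% 1 M HCl. Serial tail-vein bleeds at 15, 30 min and 2, 4, 6, 24 h. Plasma was methanol-precipitated with olomoucine internal standard, then analysed by LC–MS (positive ESI MRM).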

The test system of a further data set is MV4-11. The experiment in a line: Antitumor activity against human MV4-11 cells xenografted in CrTacNCr-Fox1(nu) athymic mouse assessed as tumor growth inhibition at 100 mg/kg, po bid administered 10 days post implantation daily for 7 days measured after 11 days. Format: functional, organism-based. More on the design: dose 100 mg/kg. In outline: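 Female adult athymic nude mice implanted subcutaneously with 10^7 FLT3-ITD-positive MV4-11 cells; treatment started 10 days after implantation, once mean tumor volume was at least 100 mm^3. Oral dosing at 50 or 100 mg/kg (n = 5 per group), twice daily for 7 days, then once daily for a further 4 days. Vehicle: 10% DMSO, 20% PEG 400, 5% Tween 80, 65% water. Tumor volume followed to day 60.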

Sequence of Proto-oncogene tyrosine-protein kinase receptor Ret (Homo sapiens) (P07949 whole entry): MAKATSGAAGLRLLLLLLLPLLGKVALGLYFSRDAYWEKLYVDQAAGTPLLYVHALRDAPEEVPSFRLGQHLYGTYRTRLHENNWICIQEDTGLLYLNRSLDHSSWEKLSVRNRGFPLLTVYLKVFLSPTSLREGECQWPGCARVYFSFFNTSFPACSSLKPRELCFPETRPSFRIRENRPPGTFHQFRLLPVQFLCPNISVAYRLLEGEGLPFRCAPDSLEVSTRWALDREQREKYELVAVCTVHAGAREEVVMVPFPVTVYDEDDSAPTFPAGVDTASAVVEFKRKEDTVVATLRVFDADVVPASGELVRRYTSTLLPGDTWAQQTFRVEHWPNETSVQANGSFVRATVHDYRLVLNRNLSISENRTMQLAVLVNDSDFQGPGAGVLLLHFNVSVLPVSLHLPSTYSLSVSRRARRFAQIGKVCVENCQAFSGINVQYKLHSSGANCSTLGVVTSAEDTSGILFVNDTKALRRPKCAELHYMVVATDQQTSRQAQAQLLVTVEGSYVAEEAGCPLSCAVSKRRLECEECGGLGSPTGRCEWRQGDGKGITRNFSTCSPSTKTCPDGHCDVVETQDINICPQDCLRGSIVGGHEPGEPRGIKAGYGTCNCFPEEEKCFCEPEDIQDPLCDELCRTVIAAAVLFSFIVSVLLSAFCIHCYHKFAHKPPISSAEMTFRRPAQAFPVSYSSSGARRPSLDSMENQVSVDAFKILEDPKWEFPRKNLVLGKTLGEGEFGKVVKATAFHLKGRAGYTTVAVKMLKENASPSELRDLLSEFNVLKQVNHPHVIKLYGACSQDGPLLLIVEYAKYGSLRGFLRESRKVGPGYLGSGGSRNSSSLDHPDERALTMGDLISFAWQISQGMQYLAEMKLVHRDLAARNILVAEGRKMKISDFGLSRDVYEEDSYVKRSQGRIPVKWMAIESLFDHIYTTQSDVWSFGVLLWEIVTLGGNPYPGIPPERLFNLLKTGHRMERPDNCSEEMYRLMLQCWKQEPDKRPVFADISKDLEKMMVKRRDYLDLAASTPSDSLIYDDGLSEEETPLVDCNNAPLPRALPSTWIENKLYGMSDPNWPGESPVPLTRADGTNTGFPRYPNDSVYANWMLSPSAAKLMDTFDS
Sequence of Cytochrome P450 3A4 (P08684 whole entry): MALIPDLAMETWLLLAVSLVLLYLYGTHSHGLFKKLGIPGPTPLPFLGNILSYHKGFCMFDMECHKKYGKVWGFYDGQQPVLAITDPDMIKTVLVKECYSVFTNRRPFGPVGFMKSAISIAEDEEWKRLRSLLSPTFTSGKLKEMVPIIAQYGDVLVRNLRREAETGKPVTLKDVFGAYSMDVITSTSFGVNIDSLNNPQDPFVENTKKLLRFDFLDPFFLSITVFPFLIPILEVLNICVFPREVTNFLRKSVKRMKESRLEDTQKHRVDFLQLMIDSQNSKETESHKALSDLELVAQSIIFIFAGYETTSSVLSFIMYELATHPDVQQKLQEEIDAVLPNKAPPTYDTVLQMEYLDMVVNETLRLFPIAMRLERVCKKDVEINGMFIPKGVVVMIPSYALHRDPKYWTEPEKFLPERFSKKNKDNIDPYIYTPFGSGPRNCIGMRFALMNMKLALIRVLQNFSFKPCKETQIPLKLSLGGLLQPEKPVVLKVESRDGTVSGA
Sequence of Vascular endothelial growth factor receptor 1 (Homo sapiens) (P17948 whole entry): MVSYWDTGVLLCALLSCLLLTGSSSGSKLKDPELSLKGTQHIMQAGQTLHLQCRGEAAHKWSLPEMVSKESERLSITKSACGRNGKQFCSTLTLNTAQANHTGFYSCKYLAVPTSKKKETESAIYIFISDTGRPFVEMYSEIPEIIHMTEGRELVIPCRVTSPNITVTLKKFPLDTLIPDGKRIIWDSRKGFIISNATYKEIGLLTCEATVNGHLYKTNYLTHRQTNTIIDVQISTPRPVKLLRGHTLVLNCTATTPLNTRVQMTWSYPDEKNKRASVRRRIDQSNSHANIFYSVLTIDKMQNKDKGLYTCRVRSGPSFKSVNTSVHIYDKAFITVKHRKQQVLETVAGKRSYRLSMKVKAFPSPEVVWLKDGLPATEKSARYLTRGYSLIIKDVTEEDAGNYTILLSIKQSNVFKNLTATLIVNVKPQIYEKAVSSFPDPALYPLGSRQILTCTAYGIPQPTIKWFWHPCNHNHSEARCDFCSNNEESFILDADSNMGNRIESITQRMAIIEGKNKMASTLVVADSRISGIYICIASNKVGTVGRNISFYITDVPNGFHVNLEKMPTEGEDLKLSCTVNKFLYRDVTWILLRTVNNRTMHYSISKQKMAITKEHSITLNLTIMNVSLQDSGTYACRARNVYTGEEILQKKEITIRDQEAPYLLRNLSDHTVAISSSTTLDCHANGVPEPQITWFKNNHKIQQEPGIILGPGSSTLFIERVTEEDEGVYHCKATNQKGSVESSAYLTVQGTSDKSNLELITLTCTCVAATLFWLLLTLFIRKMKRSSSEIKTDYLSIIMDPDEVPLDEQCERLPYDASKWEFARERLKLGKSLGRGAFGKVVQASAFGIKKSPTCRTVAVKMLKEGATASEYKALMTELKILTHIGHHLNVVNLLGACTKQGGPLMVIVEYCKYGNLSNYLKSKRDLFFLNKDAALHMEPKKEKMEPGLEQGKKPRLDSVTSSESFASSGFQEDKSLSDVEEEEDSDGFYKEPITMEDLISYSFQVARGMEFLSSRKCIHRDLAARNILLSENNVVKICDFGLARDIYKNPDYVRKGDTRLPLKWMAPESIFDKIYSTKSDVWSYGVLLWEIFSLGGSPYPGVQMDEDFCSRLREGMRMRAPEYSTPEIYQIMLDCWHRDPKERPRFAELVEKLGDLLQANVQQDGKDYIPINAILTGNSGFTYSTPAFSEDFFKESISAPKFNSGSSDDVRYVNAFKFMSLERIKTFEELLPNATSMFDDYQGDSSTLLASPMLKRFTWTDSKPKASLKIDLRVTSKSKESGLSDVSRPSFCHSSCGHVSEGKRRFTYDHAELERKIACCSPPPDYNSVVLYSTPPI

By AUC(0-inf) is commonly meant the area under the concentration-time curve extrapolated to infinity. Higher therefore signals more exposure. One may read the inhibition as the drop in the measured response relative to a control, in per cent. The term clearance denotes the volume of plasma or blood freed of the substance per unit of time. High values mean efficient removal, low ones inefficient removal. Usually IC50 stands for the midpoint of a concentration-inhibition curve. Low readings indicate inhibition by little substance, high ones a need for much substance. For `Cc1nn(C)cc1-c1nc2c(N3CCN(Cc4ccc(Cl)cc4)CC3)c(Cl)cnc2[nH]1` [MOBINITINIB], the total exposure AUC(0-inf) came out at 3.75 µM·h in [1] and 39.9 µM·h in [6]. Further, the inhibition entry in the data set on Mus musculus is “Active”. Also, the clearance in data set [2] is 0.967 mL/min. Also, the IC50 against Cytochrome P450 3A4 and against Cytochrome P450 1A2 was over 10 µM each time. Besides, the inhibition in data set [3] came to 1.8%; in [4], 0.3%. Also, the metabolised at 0.5 h in data set [5] turned out to be 34%. Besides, in the data set with MV4-11, the result was Active.
